Legend:
[1] = Oral bioavailability in cynomolgus monkey at 0.3 mg/kg; assay type: ADME, organism-based, Macaca fascicularis; conditions: in vivo
Outline: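 Healthy male cynomolgus monkeys, n = 3, received a 30 min iv infusion at 0.1 mg/kg or an oral dose at 0.3 mg/kg. The oral formulation was water at pH 3.1 (HCl). Plasma PK parameters (CL, Vss, F) are reported as mean ± SD.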

[2] = system: Cynomolgus monkey; test: Agonist activity at […] in po dosed cynomolgus monkey assessed as increase of serum IFNalpha level after 1 to 24 hrs by ELISA; assay type: functional, organism-based; conditions: Macaca fascicularis
Outline: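 Healthy male cynomolgus monkeys, n = 3 per group, dosed either by 30 min iv infusion or orally. Serum was sampled predose and at 1, 2, 4, 8, 12 and 24 h postdose. IFN-α was measured by species-specific ELISA (limit of detection 130 pg/mL) and reported as mean peak serum level ± SD.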

bioavailability [1]: 1.1%
Compound: CCCCOc1nc(N)c2c(n1)N(Cc1cccc(CN3CCCC3)c1)CC(=O)N2 [VESATOLIMOD]
Activity [2]: Dose-dependent effect

From ChEMBL document CHEMBL2424598, “Identification and optimization of pteridinone Toll-like receptor 7 (TLR7) agonists for the oral treatment of viral hepatitis” (J Med Chem, 2013)
